ChEMBL document CHEMBL1764962, “Selective biocatalytic aminolysis of (±)-epichlorohydrin: synthesis and ICAM-1 inhibitory activity of (S)-(+)-3-arylamino-1-chloropropan-2-ols” (Bioorg Med Chem, 2011)
In brackets after ≈: the same amount, converted by molar mass.

Experiments:
HUVEC [1] = experiment: Antiinflammatory activity in human HUVEC assessed as inhibition of TNF-alpha-induced ICAM-1 expression at maximum tolerable dose of 30 ug/ml by modified ELISA; assay type: functional
How it was run: (§1)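 Primary human umbilical cord endothelial cells were isolated by mild trypsinization and grown in M199 with 15% heat-inactivated FCS, L-glutamine, antibiotics, endothelial cell growth factor and heparin, then used at passages 3–4. Cells were preincubated with compound, then given TNF-α (10 ng/ml) for 16 h and fixed with glutaraldehyde. Surface ICAM-1 was measured by cell-ELISA using anti-ICAM-1 mAb overnight at 4 °C, HRP anti-mouse secondary and OPD substrate (pH 4.5), reading A490.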

HUVEC [2] = experiment: Antiinflammatory activity in human HUVEC assessed as inhibition of TNF-alpha-induced ICAM-1 expression by modified ELISA; assay type: functional, cell-based; how it was run: as §1
[3] = Toxicity in human HUVEC assessed as maximum tolerable dose by trypan blue exclusion assay; assay type: cell-based; conditions: HUVEC cells, read-out: MTD
How it was run: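 Primary human umbilical vein endothelial cells were isolated by mild trypsinization. They were grown in M199 with 15% heat-inactivated FCS, 2 mM L-glutamine, penicillin/streptomycin, amphotericin B, endothelial cell growth factor and heparin. Cells were subcultured at confluence with trypsin–EDTA and used at passages three to four. Viability was scored by trypan blue exclusion.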

HUVEC [4] = experiment: Antiinflammatory activity in human HUVEC assessed as inhibition of TNF-alpha-induced ICAM-1 expression at maximum tolerable dose of 40 ug/ml by modified ELISA; assay type: functional; how it was run: as §1
[5] = Homo sapiens, HUVEC, read-out: IC50

Row | Compound | inhibition at 30 µg/mL (HUVEC [1]) [%] | IC50 (HUVEC [2]; [5]) [µg/mL] | MNTC [3] [µg/mL] | inhibition at 40 µg/mL (HUVEC [4]) [%] | IC50 (HUVEC [2]; huvec)
1 | O[C@H](CCl)CNc1ccccc1 | 38 | 39.8 (≈ 214 µM) | 30 |  | 
2 | Cc1ccc(NC[C@H](O)CCl)cc1 |  | 28.8 (≈ 144 µM) | 40 | 81 | 
3 | COc1ccc(OC)c(NC[C@H](O)CCl)c1 | 40 |  | 30 |  | Not Active
4 | O[C@H](CCl)CNc1ccc(Br)cc1 |  | 31.6 (≈ 119 µM) | 40 | 76 | 
5 | O[C@H](CCl)CNc1ccccc1Cl |  | 33.1 (≈ 150 µM) | 40 | 86 | 
6 | O[C@H](CCl)CNc1cccc(Cl)c1 | 24 |  | 30 |  | Not Active
7 | O[C@H](CCl)CNc1ccc(Cl)cc1 | 60 | 28.8 (≈ 131 µM) | 30 |  | 
